A word on the IC50: it is the midpoint of a concentration-inhibition curve. A word on the GI50: it is the concentration at which growth is held to half of that of the control. Read a low GI50 as greater sensitivity of the cells.

Some results are limits rather than exact numbers.

For one assay, the system named is SF-268. Put plainly: Cytotoxicity against human SF268 cells after 48 hrs by SRB assay. Format: functional, cell-based. Particulars: SF-268, 48 h. The gist of the method: (§1)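 Compounds dissolved in DMSO and freshly diluted in culture medium, final DMSO 0.25%. Growth inhibition read by sulforhodamine B protein staining per the NCI screening protocol. Doxorubicin as positive control. GI50 given as mean ± SEM of 3-6 independent experiments, each in duplicate.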
For orientation: In SRB staining, fixed cells bind dye roughly in proportion to their protein.

Assay [1] can be described thus: Antiproliferative activity against human lymphocytes. Particulars: Lymphocyte. The assay is classed as cell-based.
The subject of the next assay is MCF7. Put plainly: Cytotoxicity against human MCF7 cells after 48 hrs by SRB assay. The following applies: MCF7, 48 h. The assay is classed as functional, cell-based. The gist of the method:
as §1

The subject of a further assay is NCI-H460. Put plainly: Cytotoxicity against human NCI-H460 cells after 48 hrs by SRB assay. Particulars: NCI-H460, 48 h. Format: functional, cell-based. The gist of the method: as §1

`C[C@@H](C(=O)O)[C@@]1(C)CC[C@H]2[C@@](C)(CC[C@@]3(C)[C@@H]4CC(C)(C)CC[C@]4(C)CC[C@]23C)[C@@H]1CC=O`: the half-inhibitory concentration (IC50) came to 5.4 µM in the assay with SF-268, 10.7 µM in assay [1], 5.4 µM in the assay on MCF7 and 5.4 µM in the assay on NCI-H460.

Take `CC(=O)[C@@]1(C)CC[C@H]2[C@@](C)(CC[C@@]3(C)[C@@H]4CC(C)(C)CC[C@]4(C)CC[C@]23C)[C@@H]1CC(=O)O`: the concentration for 50% growth inhibition (GI50) in the assay with SF-268 was 12.9 µM; in the assay with MCF7, 10.9 µM; in the assay with NCI-H460 it was 17.6 µM.

Regarding `COC(=O)CC[C@H]1[C@]2(C)CC[C@@]3(C)[C@@H]4CC(C)(C)CC[C@]4(C)CC[C@]3(C)[C@H]2CC[C@]1(C)C(C)=O`, the GI50 with SF-268, with MCF7 and with NCI-H460 was > 110 µM in each case.

Take `CC1(C)CC[C@]2(C)CC[C@]3(C)[C@H]4CC[C@@]5(C)[C@@H](CCC(=O)[C@]5(C)O)[C@]4(C)CC[C@@]3(C)[C@@H]2C1`: the 50% growth inhibitory concentration (GI50) in the assay with SF-268, in the assay with MCF7 and with NCI-H460 was > 50 µM in each case.

Regarding `CC(=O)[C@@]1(C)CC[C@H]2[C@@](C)(CC[C@@]3(C)[C@@H]4CC(C)(C)CC[C@]4(C)CC[C@]23C)[C@@H]1CCC(=O)O`, the GI50 turned out to be 24.6 µM in the assay with SF-268, 26.9 µM with MCF7 and 32.8 µM in the assay with NCI-H460.

Regarding `COC(=O)C[C@H]1[C@]2(C)CC[C@@]3(C)[C@@H]4CC(C)(C)CC[C@]4(C)CC[C@]3(C)[C@H]2CC[C@]1(C)C(C)=O`, the concentration for 50% growth inhibition (GI50) in the assay with SF-268 was 106 µM; in the assay on MCF7, 101 µM; with NCI-H460, 93.9 µM.

With `COc1cccc2c1C(=O)c1c(O)c3c(c(O)c1C2=O)C[C@@](O)(C(=O)CO)C[C@@H]3O[C@H]1C[C@H](N)[C@H](O)[C@H](C)O1` [DOXORUBICIN], the concentration for 50% growth inhibition (GI50) turned out to be 0.094 µM with SF-268, 0.0428 µM in the assay on MCF7 and 0.094 µM in the assay with NCI-H460.

For the molecule `CC1(C)CC[C@]2(C)CC[C@]3(C)[C@H]4CC[C@@]5(C)[C@@H](CCC(=O)[C@@]5(C)O)[C@]4(C)CC[C@@]3(C)[C@@H]2C1`, the GI50 with SF-268, with MCF7 and in the assay with NCI-H460 was > 110 µM throughout.

For the origin of these results see ChEMBL document CHEMBL1151259, “Hemisynthetic secofriedelane triterpenes with inhibitory activity against the growth of human tumor cell lines in vitro” (J Nat Prod, 2004).
